From ChEMBL document CHEMBL1914438, “Synthesis and biological activity of novel N-cycloalkyl-(cycloalkylaryl)-2-[(3-R-2-oxo-2H-[1,2,4]triazino[2,3-c]quinazoline-6-yl)thio]acetamides” (2011)

What was measured:
Type in all cases: functional
[1] = system: OVCAR-8; test: Cytotoxicity against human OVCAR8 cells assessed as cell growth at 10^-5 M after 48 hrs by SRB assay; details: OVCAR-8, 48 h, read-out: Activity
In short: (§1)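 NCI human tumor cell line panel from nine cancer types. Each line was inoculated and preincubated 24–48 h, then exposed to a single concentration (10^-5 M) for 48 h. Growth was read by sulforhodamine B protein staining, measured spectrophotometrically. Value reported as percent growth of treated cells relative to untreated controls.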

[2] = system: Photobacterium leiognathi; test: Antibacterial activity against Photobacterium leiognathi Sh1 assessed as inhibition of bacterial luminescence at 0.25 mg/mL after 10 mins by bioluminometry-based acute action test; parameters: scale not given: the % may be the effect or the level left
In short: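 Marine P. leiognathi Sh1 (Azov Sea shrimp isolate) diluted in chloride solution to 10^5 cells/mL; compounds suspended in DMSO mixed with 1 mL bacterial suspension. Acute test: 10 min at 25 °C, then bioluminescence measured by bioluminometer as % of compound-free control. Tetracycline reference.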

[3] = system: U-251; test: Cytotoxicity against human U251 cells assessed as cell growth at 10^-5 M after 48 hrs by SRB assay; details: U-251, 48 h, read-out: Activity; in short: as §1
[4] = system: K562; test: Cytotoxicity against human K562 cells assessed as cell growth at 10^-5 M after 48 hrs by SRB assay; details: K562, 48 h, read-out: Activity
In short: (§2)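 NCI 60-cell-line one-dose primary screen: cells inoculated and preincubated 24–48 h, then test agent added at a single 10^-5 M concentration for a further 48 h. Endpoint is sulforhodamine B protein staining read spectrophotometrically. Reported as percent growth relative to untreated control cells.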

[5] = system: SK-OV-3; test: Cytotoxicity against human SKOV3 cells assessed as cell growth at 10^-5 M after 48 hrs by SRB assay; details: SK-OV-3, 48 h, read-out: Activity; in short: as §1
[6] = system: Yamadazyma tenuis; test: Antifungal activity against Candida tenuis assessed as zone of inhibition at 0.1 mg/mL after 48 to 72 hrs by stiff-plate agar-diffusion method; details: read-out: DIZ
[7] = system: IGROV-1; test: Growth inhibition of human IGROV1 cells after 48 hrs by SRB assay; details: IGROV-1, 48 h
In short: (§3)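 NCI panel of about 60 human tumor lines, 48 h continuous exposure at five 10-fold dilutions from 10^-4 to 10^-8 M. SRB protein staining was read as absorbance at time zero, in untreated controls and at each concentration. GI50 is the concentration giving 50% lower net protein increase than controls. TGI is where Ti = Tz, and LC50 is 50% protein loss versus start.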

[8] = system: IGROV-1; test: Cytotoxicity against human IGROV1 cells assessed as cell growth at 10^-5 M after 48 hrs by SRB assay; details: IGROV-1, 48 h, read-out: Activity; in short: as §2
[9] = Cytotoxicity against human NCI60 cells assessed as cell growth at 10^-5 M after 48 hrs by SRB assay; details: NCI60, 48 h, read-out: Activity; in short: as §1
[10] = system: Aspergillus niger; test: Antifungal activity against Aspergillus niger assessed as zone of inhibition of late spore formation at 0.5 mg/mL after 48 to 72 hrs by stiff-plate agar-diffusion method; details: read-out: DIZ
[11] = system: SNB-19; test: Cytotoxicity against human SNB19 cells assessed as cell growth at 10^-5 M after 48 hrs by SRB assay; details: SNB-19, 48 h, read-out: Activity; in short: as §1
[12] = system: SK-MEL-28; test: Cytotoxicity against human SK-MEL-28 cells assessed as cell growth at 10^-5 M after 48 hrs by SRB assay; details: SK-MEL-28, 48 h, read-out: Activity; in short: as §1
[13] = system: T47D; test: Cytotoxicity against human T47D cells assessed as cell growth at 10^-5 M after 48 hrs by SRB assay; details: read-out: Activity; in short: as §1
[14] = system: Mycobacterium; test: Antibacterial activity against Mycobacterium luteum assessed as zone of inhibition at 0.5 mg/mL after 24 hrs by stiff-plate agar-diffusion method; details: read-out: DIZ
[15] = system: RXF 393; test: Cytotoxicity against human RXF393 cells assessed as cell growth at 10^-5 M after 48 hrs by SRB assay; details: RXF 393, 48 h, read-out: Activity; in short: as §1
[16] = system: DU-145; test: Cytotoxicity against human DU145 cells assessed as cell growth at 10^-5 M after 48 hrs by SRB assay; details: DU-145, 48 h, read-out: Activity; in short: as §2
[17] = system: Escherichia coli; test: Antibacterial activity against Escherichia coli assessed as zone of inhibition at 0.1 mg/mL after 24 hrs by stiff-plate agar-diffusion method; details: read-out: DIZ
[18] = system: TK-10; test: Cytotoxicity against human TK10 cells assessed as cell growth at 10^-5 M after 48 hrs by SRB assay; details: TK-10, 48 h, read-out: Activity; in short: as §1
[19] = system: SR; test: Cytotoxicity against human SR cells assessed as cell growth at 10^-5 M after 48 hrs by SRB assay; details: read-out: Activity; in short: as §1
[20] = system: 786-0; test: Cytotoxicity against human 786-0 cells assessed as cell growth at 10^-5 M after 48 hrs by SRB assay; details: 786-0, 48 h, read-out: Activity; in short: as §2
[21] = system: OVCAR-4; test: Growth inhibition of human OVCAR4 cells after 48 hrs by SRB assay; details: OVCAR-4, 48 h; in short: as §3
[22] = system: SF-295; test: Cytotoxicity against human SF295 cells assessed as cell growth at 10^-5 M after 48 hrs by SRB assay; details: SF-295, 48 h, read-out: Activity; in short: as §1
[23] = system: CAKI-1; test: Cytotoxicity against human Caki1 cells assessed as cell growth at 10^-5 M after 48 hrs by SRB assay; details: CAKI-1, 48 h, read-out: Activity; in short: as §2
[24] = system: RPMI-8226; test: Growth inhibition of human RPMI8226 cells after 48 hrs by SRB assay; details: RPMI-8226, 48 h; in short: as §3
[25] = system: RXF 393; test: Growth inhibition of human RXF393 cells after 48 hrs by SRB assay; details: RXF 393, 48 h
In short: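 NCI 60-cell-line human tumor panel. Cells were inoculated and preincubated for 24–48 h, then exposed continuously to compound for 48 h. Primary screen used a single 10^-5 M concentration. Growth was measured by sulforhodamine B protein staining, read spectrophotometrically, and reported as percent growth versus untreated controls. Selected compounds were also run at five 10-fold dilutions (10^-4 to 10^-8 M) to derive GI50 from time-zero-corrected absorbances.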

[26] = Growth inhibition of human Hs 578T cells after 48 hrs by SRB assay; in short: as §3
[27] = system: HT-29; test: Cytotoxicity against human HT-29 cells assessed as cell growth at 10^-5 M after 48 hrs by SRB assay; details: HT-29, 48 h, read-out: Activity; in short: as §2
[28] = system: 786-0; test: Growth inhibition of human 786-0 cells after 48 hrs by SRB assay; details: 786-0, 48 h; in short: as §3
[29] = system: A549; test: Cytotoxicity against human A549 cells assessed as cell growth at 10^-5 M after 48 hrs by SRB assay; details: A549, 48 h, read-out: Activity; in short: as §2
[30] = read-out: pLC50 (the source's name) (converted)

## CCC1C2CCC(C2)C1NC(=O)CSc1nc2ccccc2c2nc(=O)c(-c3ccc(OC)cc3)nn12 (stereo unspecified)
[1]
  growth at 10 µM: 53.1%
[2]
  Activity: 90.9%
[3]
  growth at 10 µM: -98.9%
[4]
  growth at 10 µM: 39.2%
[5]
  growth at 10 µM: -5.12%
[6]
  zone of inhibition at 100 µg/mL: 0 mm
[7]
  GI50: 2.69 µM
[7]; [30]
  CC50: > 50.1 µM
[7]; read-out: pTGI (converted)
  TGI: 36.3 µM
[8]
  growth at 10 µM: 17%
[9]
  growth at 10 µM: 73.7%
[10]
  zone of inhibition at 500 µg/mL: 18 mm
[11]
  growth at 10 µM: 39.8%
[12]
  growth at 10 µM: 68.7%
[13]
  growth at 10 µM: -11.3%
[14]
  zone of inhibition at 500 µg/mL: 0 mm
[15]
  growth at 10 µM: 9.46%
[16]
  growth at 10 µM: -32%
[17]
  zone of inhibition at 100 µg/mL: 0 mm
[18]
  growth at 10 µM: 13.8%
[19]
  growth at 10 µM: 7.67%
[20]
  growth at 10 µM: 77.7%
[21]
  GI50: 1.66 µM
[21]; [30]
  CC50: 43.7 µM
[21]; read-out: pTGI (converted)
  TGI: 6.31 µM
[22]
  growth at 10 µM: 69.9%
[23]
  growth at 10 µM: 36.1%
[24]
  GI50: 2.95 µM
[24]; [30]
  CC50: > 50.1 µM
[24]; read-out: pTGI (converted)
  TGI: 38 µM
[25]
  GI50: 1.48 µM
[25]; [30]
  CC50: 17.4 µM
[25]; read-out: pTGI (converted)
  TGI: 4.17 µM
[26]
  GI50: 3.89 µM
[26]; [30]
  CC50: > 50.1 µM
[26]; read-out: pTGI (converted)
  TGI: 20 µM
[27]
  growth at 10 µM: 42.8%
[28]
  GI50: 3.02 µM
[28]; [30]
  CC50: > 50.1 µM
[28]; read-out: pTGI (converted)
  TGI: 15.8 µM
[29]
  growth at 10 µM: 50.4%
